Experimental data as given in ChEMBL document CHEMBL1130185, “Search for DNA repair inhibitors: selective binding of nucleic bases-acridine conjugates to a DNA duplex containing an abasic site” (J Med Chem, 1997).

Key:
[1] = Deprotonation equilibrium constant for compound was determined; format: ADME
Summary of the method: (§1)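 pKa values were determined by potentiometric titration of the acridine ligand at 5 × 10^-4 M across pH 2-12. The distribution of nonprotonated, mono-, bi- and higher protonated species was estimated graphically from the titration curves.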

[2] = Deprotonation equilibrium constant for compound was determined at pH<4; format: ADME; summary of the method: as §1

pKa [1]	pKa [2]	SMILES
10		COc1ccc2nc3cc(Cl)ccc3c(NCCCNCCCN)c2c1
9.8	4	COc1ccc2nc3cc(Cl)ccc3c(NCCCNCCCNCCn3cnc4c(N)nc(N)nc43)c2c1
